Nine molecules from ChEMBL document CHEMBL2385063, “Identification of 2-(2-(1-naphthoyl)-8-fluoro-3,4-dihydro-1H-pyrido[4,3-b]indol-5(2H)-yl)acetic acid (setipiprant/ACT-129968), a potent, selective, and orally bioavailable chemoattractant receptor-homologous molecule expressed on Th2 cells (CRTH2) antagonist” (J Med Chem, 2013) can be followed below.

A short description of data set [1]: Oral bioavailability in beagle dog at 10 mg/kg. To be noted: in vivo. It counts as ADME, organism-based, Canis lupus familiaris. Put shortly: (§1)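 Male Beagle dogs, three per experiment, dosed orally at 10 mg/kg (with a 1 mg/kg iv arm) as solutions containing 10% propylene glycol; AUC0-last and oral bioavailability derived.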
Data set [2] in a line: Volume of distribution at steady state in Wistar rat at 2 mg/kg, iv and 10 mg/kg, po. Format: ADME, organism-based. As to conditions: in vivo, read-out: Vdss. An outline of the steps: (§2)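 Male Wistar rats, three animals per experiment, were dosed intravenously and orally with compound given as solutions.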
Data set [3] deals with T1, Chemoattractant receptor-homologous molecule expressed on Th2 cells (Cavia porcellus) (UniProt Q56D28).
T1 sequence (whole entry): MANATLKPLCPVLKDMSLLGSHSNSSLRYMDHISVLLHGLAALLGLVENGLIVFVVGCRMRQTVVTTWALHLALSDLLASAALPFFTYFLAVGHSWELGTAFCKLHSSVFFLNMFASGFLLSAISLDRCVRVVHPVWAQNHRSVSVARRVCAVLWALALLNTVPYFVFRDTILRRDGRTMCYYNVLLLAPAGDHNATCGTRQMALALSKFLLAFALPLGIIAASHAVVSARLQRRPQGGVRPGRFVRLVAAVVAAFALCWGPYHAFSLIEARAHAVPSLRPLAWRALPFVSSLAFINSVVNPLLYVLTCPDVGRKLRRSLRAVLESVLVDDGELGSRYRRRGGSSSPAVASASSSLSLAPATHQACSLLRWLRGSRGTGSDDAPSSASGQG
Kind of data set: Partial agonist activity at guinea pig CRTH2 receptor assessed as calcium flux by cell-based FLIPR assay. Format: functional. In general terms: A change in cytosolic calcium serves as a functional read-out for many receptors and channels.

Data set [4] in a line: Oral bioavailability in Wistar rat at 10 mg/kg. It counts as ADME, organism-based. As to conditions: in vivo. An outline of the steps: (§3)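 Male Wistar rats, three animals per experiment, given iv (0.2, 1 or 2 mg/kg) and po (2 or 10 mg/kg) doses as solutions; AUC0-last, plasma clearance, half-life and oral bioavailability derived.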
Data set [5] has as its target T2, Prostaglandin D2 receptor 2 (Mus musculus) (UniProt Q9Z2J6).
T2 sequence (whole entry): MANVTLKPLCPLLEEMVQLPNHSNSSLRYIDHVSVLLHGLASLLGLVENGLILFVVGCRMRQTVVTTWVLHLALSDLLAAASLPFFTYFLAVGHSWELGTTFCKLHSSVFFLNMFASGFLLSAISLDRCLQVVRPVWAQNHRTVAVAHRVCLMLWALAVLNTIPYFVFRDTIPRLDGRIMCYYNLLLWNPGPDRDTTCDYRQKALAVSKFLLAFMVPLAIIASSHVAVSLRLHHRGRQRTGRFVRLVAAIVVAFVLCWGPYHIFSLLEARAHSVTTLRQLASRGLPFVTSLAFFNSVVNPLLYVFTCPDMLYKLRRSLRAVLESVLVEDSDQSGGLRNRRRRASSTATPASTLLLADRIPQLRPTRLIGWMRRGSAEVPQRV
Kind of data set: Partial agonist activity at mouse CRTH2 receptor assessed as calcium flux by cell-based FLIPR assay. Format: functional.

Data set [6] is described as follows: Clearance in beagle dog at 1 mg/kg, iv. It counts as ADME, organism-based, Canis lupus familiaris. More on the design: dose 1 mg/kg, route intravenous. To be noted: in vivo. An outline of the steps:
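Male Beagle dogs, three per experiment, given 1 mg/kg iv as a solution in 10% propylene glycol; plasma clearance determined.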

Data set [7] is described as follows: Half life in Wistar rat at 2 mg/kg, iv and 10 mg/kg, po. It counts as ADME, organism-based. As to conditions: in vivo. Put shortly: as §3
The subject of another data set is Canis familiaris. In words: AUC (0 to last) in beagle dog at 10 mg/kg, po. It counts as ADME, organism-based, Canis lupus familiaris, Plasma. More on the design: time 0 - last, dose 10 mg/kg, route oral. As to conditions: in vivo. Put shortly:
as §1

Data set [8] in a line: Plasma clearance in Wistar rat at 2 mg/kg, iv and 10 mg/kg, po. It counts as ADME, organism-based. Put shortly: as §3
Data set [9] deals with Rattus norvegicus. Kind of data set: AUC(0 to last) in Wistar rat at 2 mg/kg, iv and 10 mg/kg, po. It counts as ADME, organism-based, Plasma. To be noted: in vivo. Put shortly: as §3
A short description of data set [10]: Volume of distribution at steady state in Wistar rat at 1 mg/kg, iv and 10 mg/kg, po. Format: ADME, organism-based. As to conditions: in vivo, read-out: Vdss. Put shortly: as §2
Data set [11] deals with Rattus norvegicus. Kind of data set: AUC(0 to last) in Wistar rat at 1 mg/kg, iv and 10 mg/kg, po. It counts as ADME, organism-based, Plasma. As to conditions: in vivo. An outline of the steps: as §3
Data set [12] is described as follows: Half life in Wistar rat at 1 mg/kg, iv and 10 mg/kg, po. It counts as ADME, organism-based. To be noted: in vivo. Put shortly:
as §3

A short description of data set [13]: Plasma clearance in Wistar rat at 1 mg/kg, iv and 10 mg/kg, po. Format: ADME, organism-based. Put shortly:
as §3

The nature of data set [14]: Solubility of the compound in water at pH 4.9. Format: physicochemical. Put shortly:
(§4)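 Compound stirred in 200 μL water at 300 rpm, 25 °C, for 24 h. The biphasic mixture was vacuum-filtered. Filtrate concentration was measured by reversed-phase HPLC with UV detection at 250 nm and quantified from peak area against a calibration curve.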

Data set [15] is described as follows: Solubility of the compound in water. Format: physicochemical. An outline of the steps: (§5)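 Compound was stirred in water, 60 mM citrate buffer pH 4 or 70 mM phosphate buffer pH 7 at 300 rpm, 25 °C, for 24 h. The mixture was filtered, and the filtrate concentration was measured by HPLC-UV at 250 nm against a calibration curve.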
Data set [16] in a line: Solubility of the compound in water at pH 3.8. Format: physicochemical. An outline of the steps: as §5
Data set [17] can be described thus: Solubility of the compound in water at pH 3.9. Format: physicochemical. Put shortly:
as §5

The nature of data set [18]: Plasma clearance in Wistar rat at 0.2 mg/kg, iv and 2 mg/kg, po. Format: ADME, organism-based. An outline of the steps:
as §3

A short description of data set [19]: Volume of distribution at steady state in Wistar rat at 0.2 mg/kg, iv and 2 mg/kg, po. Format: ADME, organism-based. To be noted: in vivo, read-out: Vdss. Put shortly: as §2
Data set [20] can be described thus: Half life in Wistar rat at 0.2 mg/kg, iv and 2 mg/kg, po. It counts as ADME, organism-based. To be noted: in vivo. An outline of the steps: as §3
A short description of data set [21]: Oral bioavailability in Wistar rat at 2 mg/kg. Format: ADME, organism-based. As to conditions: in vivo. An outline of the steps: as §3
In data set [22] the test system is Rattus norvegicus. Kind of data set: AUC(0 to last) in Wistar rat at 0.2 mg/kg, iv and 2 mg/kg, po. It counts as ADME, organism-based, Plasma. To be noted: in vivo. An outline of the steps:
as §3

The next data set concerns the target CYP2D6 (Homo sapiens, UniProt P10635). In words: Inhibition of CYP2D6 in human liver microsomes assessed as dextromethorphan O-demethylation by LC-MS/MS analysis. It counts as ADME, Microsome. To be noted: human, liver microsomes, probe dextromethorphan (O-demethylation). Background: Microsomes from liver hold many membrane-bound enzymes, among them those of drug oxidation.

A further data set deals with CYP3A4 (Homo sapiens, UniProt P08684). In words: Inhibition of CYP3A4 in human liver microsomes assessed as midazolam-1'-hydroxylation by LC-MS/MS analysis. It counts as ADME, Microsome. As to conditions: human, liver microsomes, probe midazolam (1'-hydroxylation).
The nature of data set [23]: Solubility of the compound in water at pH 5.7. It counts as physicochemical. An outline of the steps:
as §4

In brackets after ≈: the same amount, converted by molar mass. Activity calls are given as the source filed them. The calls are words filed in the database; no cut-off is given here.

Sequence of CYP3A4 (P08684 whole entry): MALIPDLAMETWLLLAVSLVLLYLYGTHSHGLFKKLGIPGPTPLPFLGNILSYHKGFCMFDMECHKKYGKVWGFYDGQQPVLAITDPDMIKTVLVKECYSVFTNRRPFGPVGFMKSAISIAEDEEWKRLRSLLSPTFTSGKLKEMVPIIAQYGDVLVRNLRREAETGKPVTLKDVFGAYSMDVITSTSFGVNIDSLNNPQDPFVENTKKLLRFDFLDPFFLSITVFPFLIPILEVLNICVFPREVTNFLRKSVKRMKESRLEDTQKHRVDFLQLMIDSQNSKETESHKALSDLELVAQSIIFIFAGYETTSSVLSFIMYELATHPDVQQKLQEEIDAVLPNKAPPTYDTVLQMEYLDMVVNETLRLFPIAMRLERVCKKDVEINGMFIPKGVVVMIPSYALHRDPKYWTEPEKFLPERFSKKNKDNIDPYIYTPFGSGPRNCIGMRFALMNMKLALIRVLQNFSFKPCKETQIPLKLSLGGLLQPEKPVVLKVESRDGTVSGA
Sequence of CYP2D6 (P10635 whole entry): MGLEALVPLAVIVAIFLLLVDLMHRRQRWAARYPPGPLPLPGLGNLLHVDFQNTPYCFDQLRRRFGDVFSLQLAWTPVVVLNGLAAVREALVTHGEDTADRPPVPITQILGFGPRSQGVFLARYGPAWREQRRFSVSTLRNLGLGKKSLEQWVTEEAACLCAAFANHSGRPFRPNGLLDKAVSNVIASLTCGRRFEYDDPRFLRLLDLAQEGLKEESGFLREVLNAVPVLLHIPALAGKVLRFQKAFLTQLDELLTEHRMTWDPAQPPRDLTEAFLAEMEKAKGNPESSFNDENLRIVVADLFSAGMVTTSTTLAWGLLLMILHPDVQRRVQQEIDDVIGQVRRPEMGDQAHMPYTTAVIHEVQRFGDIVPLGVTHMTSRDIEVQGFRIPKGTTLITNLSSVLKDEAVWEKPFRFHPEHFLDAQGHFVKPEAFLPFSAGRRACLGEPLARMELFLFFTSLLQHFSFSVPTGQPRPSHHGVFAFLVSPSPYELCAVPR

Broadly, the bioavailability is the share of a dose that reaches the circulation, judged against a reference dose that is usually intravenous. Usually half-life stands for the time in which the quantity being followed falls by half. Low readings indicate rapid decline, high ones slow decline. Take `O=C(O)Cn1c2c(c3cc(F)ccc31)CN(C(=O)c1cccc3ccccc13)CC2` [SETIPIPRANT]: the bioavailability in data set [1] was 55%; in [4], 44%. Also, the Vd in data set [2] stood at 0.4 L/kg. Moreover, the result in [3] and in [5] was Active. Further, the clearance in data set [6] and in data set [8] was 1.3 mL/min/kg in each case. The half-life in data set [7] was 360 min. Besides, the AUClast came to 91100 ng·h/mL with Canis familiaris and 58500 ng·h/mL in the data set on Rattus norvegicus [9].

In general, solubility refers to the dissolved amount per volume that the medium holds. In the case of `O=C(O)Cn1c2c(c3cc(F)ccc31)CN(C(=O)c1cccc(Cl)c1)CC2`, the bioavailability was found to be 64% in data set [1] and 23% in [4]. Moreover, the Vd in data set [10] came out at 0.4 L/kg. The AUClast was determined as 6450 ng·h/mL in the data set with Rattus norvegicus [11] and 9620 ng·h/mL with Canis familiaris. Further, the result in data set [3] and in data set [5] was Active. Moreover, the clearance in data set [6] was determined as 11 mL/min/kg; in data set [13] it was 5.9 mL/min/kg. In data set [12], this molecule had a half-life of 138 min. For the same molecule, the concentration in solution in [14] (solubility) came to 25 µg/mL (≈ 64.6 µM).

As to `CCc1ccc(-c2ccc(C(=O)N3CCc4c(c5ccccc5n4CC(=O)O)C3)cc2)cc1`, the Vd in data set [2] worked out at 0.4 L/kg. For the same molecule, the bioavailability in data set [4] was found to be 4%. Also, in data set [7], the half-life is 30 min. In data set [8], this molecule returned a clearance of 35 mL/min/kg. For the same molecule, the AUClast with Rattus norvegicus [9] is 171 ng·h/mL.

Regarding `O=C(O)Cn1c2c(c3ccccc31)CN(C(=O)c1cccc3ccccc13)CC2`, the Vd in data set [10] came to 0.4 L/kg. In the data set with Rattus norvegicus [11], this molecule came in with an AUClast of 57300 ng·h/mL. Further, the outcome in [3] and in [5] was Active. Besides, in data set [4], the bioavailability came out at 36%. Also, the solubility in data set [15] worked out at 335 µg/mL (≈ 871 µM). For the same molecule, the half-life in data set [12] was 348 min. In addition, the clearance in data set [13] amounted to 1.1 mL/min/kg.

With `O=C(O)Cn1c2c(c3ccccc31)CN(C(=O)c1cccc(Cl)c1)CC2`, the concentration in solution in data set [16] (solubility) was 110 µg/mL (≈ 298 µM).

`O=C(O)Cn1c2c(c3cc(F)ccc31)CN(C(=O)c1cccs1)CC2`: the Vd in data set [10] turned out to be 0.4 L/kg. Also, the AUClast in the data set on Rattus norvegicus [11] was 244 ng·h/mL. For the same molecule, in [4], the bioavailability turned out to be 5%. The molecule further gave a solubility in data set [17] of 50 µg/mL (≈ 140 µM). Besides, the half-life in data set [12] is 36 min. The molecule also had a clearance in data set [13] of 36 mL/min/kg.

In the case of `O=C(O)Cn1c2c(c3cc(F)ccc31)CN(C(=O)Cc1c[nH]c3ccccc13)CC2`, the clearance in [18] amounted to 11 mL/min/kg. For the same molecule, in data set [19], the Vd was found to be 0.4 L/kg. For the same molecule, the half-life in data set [20] was 72 min. The molecule further gave a bioavailability in [21] of 2%. Further, the solubility in [16] was 45 µg/mL (≈ 111 µM). This molecule also displayed an AUClast in the data set on Rattus norvegicus [22] of 62 ng·h/mL.

By IC50 is commonly meant the concentration needed to halve the response being measured. Regarding `O=C(O)Cn1c2c(c3ccccc31)CN(C(=O)c1ccccc1)CC2`, the Vd in data set [10] is 0.4 L/kg. Besides, in the data set with Rattus norvegicus [11], the AUClast was determined as 6300 ng·h/mL. For the same molecule, the half-maximal inhibitory concentration (IC50) on CYP2D6 and on CYP3A4 was over 50 µM throughout.

Regarding `O=C(O)Cn1c2c(c3cc(F)ccc31)CN(C(=O)Cc1cccc3ccccc13)CC2`, the solubility in data set [23] is 28 µg/mL (≈ 67.2 µM).
